Calls of active or inactive are those of the source. No cut-off for these calls is given here.
Legend:
[1] = biological target: T1, Bromodomain-containing protein 2 (Homo sapiens, UniProt P25440); assay: Binding affinity to human partial length BRD2 BD2 (E348to D455 residues) expressed in bacterial expression system using H4K5acIC8acK12acK16ac-biotinylated peptide as substrate preincubated for 30 mins followed by substrate addition by AlphaScreen assay
Outline: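 AlphaScreen. Biotinylated H4K5acK8acK12acK16ac peptide added at equal concentration to protein for 30 min. Donor and acceptor beads (25 µg/mL each) added, ≥1 h in the dark. Triplicate, curve-fitted, SEM.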

[2] = biological target: T2, Bromodomain-containing protein 3 (Homo sapiens, UniProt Q15059); assay: Induction of BRD3 degradation in human PC-3 cells incubated for 16 hrs by immunoblotting analysis; assay type: cell-based
Outline: (§1)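 MDA-MB-231 or PC-3 cells at 50% confluence in DMEM/10% FBS/pen-strep, treated 16 h with doses falling tenfold from 10 µM to 1 nM. RIPA lysates immunoblotted for BRD2, BRD3 and BRD4 with GAPDH as control. DC50 derived from band densitometry. SEM, n = 2.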

[3] = biological target: T2, Bromodomain-containing protein 3; assay: Induction of BRD3 degradation in human MDA-MB-231 cells at 10 uM by immunoblotting analysis; assay type: cell-based; settings: time 8.0 hrs
Target sequence in this assay (Q15059 2-726 limits assumed): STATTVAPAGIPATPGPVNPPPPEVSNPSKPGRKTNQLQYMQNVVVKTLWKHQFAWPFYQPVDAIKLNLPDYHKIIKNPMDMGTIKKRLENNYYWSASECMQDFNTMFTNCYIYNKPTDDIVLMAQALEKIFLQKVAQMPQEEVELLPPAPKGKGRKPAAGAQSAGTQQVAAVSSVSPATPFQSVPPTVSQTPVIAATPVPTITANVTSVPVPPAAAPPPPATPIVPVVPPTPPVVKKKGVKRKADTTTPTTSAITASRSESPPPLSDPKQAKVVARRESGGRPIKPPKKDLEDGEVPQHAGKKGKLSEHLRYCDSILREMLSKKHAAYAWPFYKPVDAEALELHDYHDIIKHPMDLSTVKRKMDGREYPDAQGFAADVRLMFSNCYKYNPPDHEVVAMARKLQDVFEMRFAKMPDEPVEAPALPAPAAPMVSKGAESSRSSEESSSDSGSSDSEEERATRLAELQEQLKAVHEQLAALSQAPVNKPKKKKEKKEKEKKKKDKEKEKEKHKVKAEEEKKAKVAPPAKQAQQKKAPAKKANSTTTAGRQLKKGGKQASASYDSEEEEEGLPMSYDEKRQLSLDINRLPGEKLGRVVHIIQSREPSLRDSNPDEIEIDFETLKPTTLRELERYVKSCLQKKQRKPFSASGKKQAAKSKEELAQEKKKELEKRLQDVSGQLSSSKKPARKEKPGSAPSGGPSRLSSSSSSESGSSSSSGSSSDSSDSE

[4] = biological target: T2, Bromodomain-containing protein 3; assay: Binding affinity to human partial length BRD3 BD1 (P24 to E144 residues) expressed in bacterial expression system assessed as change in melting temperature at 50 uM at 20 to 85 degreeC by SYPRO orange staining based thermal shift assay
Outline: (§2)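 DSF thermal shift. 10 µM BD in 50 mM HEPES, 500 mM NaCl pH 7.5, with 50 µM compound or DMSO-matched control and 1:1000 Sypro Orange (ex 465/em 590 nm). Ramp 20–85 °C at 0.03 °C/s. Tm taken as the midpoint between fluorescence max and min. At least three independent experiments, SEM in °C.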
Target sequence in this assay (Q15059 2-726 limits assumed): as above

VCaP [5] = assay: Downregulation of ERG gene levels in human VCaP cells incubated for 24 hrs by qRT-PCR analysis; assay type: functional, cell-based; settings: dose 25-2500 nM
Outline: (§3)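 VCaP cells grown to 50% confluence, then treated with compound or DMSO (Methods state 16 h, legend states 24 h). Total RNA isolated, cDNA made from 1 µg RNA, SYBR Green qPCR run in triplicate. Expression by ΔΔCt, normalised to GAPDH. Three independent experiments, SEM.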

[6] = biological target: T2, Bromodomain-containing protein 3; assay: Binding affinity to 6His-tagged BRD3-BD2 (unknown origin) by MST assay
Outline: (§4)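 His6-tagged BD (80 nM) after size-exclusion, labelled 1:1 with 10 nM Red-tris-NTA in PBST (0.05% Tween-20) for 30 min at room temperature, then centrifuged. Mixed with an equal volume of serially diluted compound. Thermophoresis read at 40% LED/MST power. Triplicate data curve-fitted, error as SEM.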
Target sequence in this assay (Q15059 whole entry): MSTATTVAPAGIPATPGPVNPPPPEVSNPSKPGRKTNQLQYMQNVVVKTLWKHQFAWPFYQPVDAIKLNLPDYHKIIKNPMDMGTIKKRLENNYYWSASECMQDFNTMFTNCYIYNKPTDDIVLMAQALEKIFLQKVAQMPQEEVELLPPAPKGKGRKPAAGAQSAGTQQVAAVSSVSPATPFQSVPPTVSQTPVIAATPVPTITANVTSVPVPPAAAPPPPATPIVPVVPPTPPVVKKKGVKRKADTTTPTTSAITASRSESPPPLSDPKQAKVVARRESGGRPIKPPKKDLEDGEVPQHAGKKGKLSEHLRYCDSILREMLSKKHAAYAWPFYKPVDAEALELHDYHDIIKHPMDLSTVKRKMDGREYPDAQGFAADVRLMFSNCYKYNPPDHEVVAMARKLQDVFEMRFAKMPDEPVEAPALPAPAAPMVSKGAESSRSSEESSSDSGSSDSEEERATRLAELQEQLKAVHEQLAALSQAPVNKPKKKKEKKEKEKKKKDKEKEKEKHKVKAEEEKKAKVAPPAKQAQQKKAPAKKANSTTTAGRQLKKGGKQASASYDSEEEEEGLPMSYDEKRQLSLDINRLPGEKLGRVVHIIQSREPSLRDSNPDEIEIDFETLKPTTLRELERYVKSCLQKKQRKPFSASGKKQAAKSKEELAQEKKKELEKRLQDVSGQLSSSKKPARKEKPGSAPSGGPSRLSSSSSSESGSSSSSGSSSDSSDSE

[7] = biological target: T3, Bromodomain testis-specific protein (Homo sapiens, UniProt Q58F21); assay: Binding affinity to human partial length BRDT BD2 (K250 to E382 residues) expressed in bacterial expression system assessed as change in melting temperature at 50 uM at 20 to 85 degreeC by SYPRO orange staining based thermal shift assay; outline: as §2
[8] = biological target: T4, Bromodomain-containing protein 4 (Homo sapiens, UniProt O60885); assay: Binding affinity to human partial length BRD4 BD1 (N44 to E168 residues) expressed in bacterial expression system using H4K5acIC8acK12acK16ac-biotinylated peptide as substrate preincubated for 30 mins followed by substrate addition by AlphaScreen assay
[9] = biological target: T2, Bromodomain-containing protein 3; assay: Induction of BRD3 degradation in human MDA-MB-231 cells incubated for 16 hrs by immunoblotting analysis; assay type: cell-based; outline: as §1
[10] = biological target: T1, Bromodomain-containing protein 2; assay: Induction of BRD2 degradation in human MDA-MB-231 cells incubated for 16 hrs by immunoblotting analysis; assay type: cell-based; outline: as §1
[11] = biological target: T4, Bromodomain-containing protein 4; assay: Induction of BRD4 degradation in human MDA-MB-231 cells assessed as decrease in BET half life at 10 uM incubated for 8 hrs in presence of cycloheximide by immunoblotting analysis; assay type: cell-based
Outline: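 MDA-MB-231 time-course. Cells given 50 µg/mL cycloheximide plus DMSO, or 50 µg/mL cycloheximide plus 10 µM compound. RIPA lysates immunoblotted for BRD2, BRD3 and BRD4 with GAPDH as control.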

VCaP [12] = assay: Downregulation of TMPRSS2 gene levels in human VCaP cells incubated for 24 hrs by qRT-PCR analysis; assay type: functional, cell-based; settings: dose 25-2500 nM; outline: as §3
[13] = biological target: T4, Bromodomain-containing protein 4; settings: dose 50.0 µM
[14] = biological target: T2, Bromodomain-containing protein 3; assay: Induction of BRD3 degradation in human MDA-MB-231 cells at 0.025 to 2.5 uM incubated for 24 hrs by qRT-PCR analysis; assay type: cell-based; settings: dose 0.025-2.5 µM
Outline: (§5)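 MDA-MB-231 cells treated for 24 h at doses rising tenfold from 25 nM to 2.5 µM. Gene expression measured by qRT-PCR. SEM, n = 3.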
Target sequence in this assay (Q15059 2-726 limits assumed): as the sequence (Q15059 2-726 limits assumed) above

VCaP [15] = assay: Downregulation of AR […] expression in human VCaP cells incubated for 24 hrs by qRT-PCR analysis; assay type: functional, cell-based; settings: dose 25-2500 nM; outline: as §3
[16] = biological target: T2, Bromodomain-containing protein 3; assay: Binding affinity to 6His-tagged BRD3-BD1 (unknown origin) by MST assay; outline: as §4
Target sequence in this assay (Q15059 whole entry): as the sequence (Q15059 whole entry) above

[17] = biological target: T1, Bromodomain-containing protein 2; assay: Induction of BRD2 degradation in human PC-3 cells incubated for 16 hrs by immunoblotting analysis; assay type: cell-based; outline: as §1
[18] = biological target: T4, Bromodomain-containing protein 4; assay: Induction of BRD4 degradation in human MDA-MB-231 cells incubated for 16 hrs by immunoblotting analysis; assay type: cell-based; outline: as §1
[19] = Induction of degradation in human PC-3 cells incubated for 16 hrs by immunoblotting analysis
[20] = biological target: T4, Bromodomain-containing protein 4; assay: Induction of BRD4 degradation in human PC-3 cells incubated for 16 hrs by immunoblotting analysis; assay type: cell-based; outline: as §1
[21] = Antiproliferative activity against human Androgen-resistant 22Rv1 cells assessed as reduction in cell viability measured after 72 hrs by MTS assay; assay type: functional, cell-based; settings: 22Rv1, 72 h
Outline: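 MTS viability assay run in triplicate wells. Serial dilutions in DMSO were given, with DMSO as negative control and doxorubicin as positive control, and incubated 72 h. MTS reagent was added for 2 h and absorbance read at 490 nm. % cytotoxicity = (A_medium − A_treatment)/A_medium × 100. EC50 ± SD was taken from dose-response curves of at least three independent experiments.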

VCaP [22] = assay: Downregulation of BRD3 mRNA levels in human VCaP cells at 25 to 2500 nM incubated for 24 hrs by qRT-PCR analysis; assay type: functional, cell-based; settings: dose 25-2500 nM; outline: as §3
[23] = biological target: T3, Bromodomain testis-specific protein; assay: Binding affinity to human partial length BRDT BD1 (N21 to E137 residues) expressed in bacterial expression system assessed as change in melting temperature at 50 uM at 20 to 85 degreeC by SYPRO orange staining based thermal shift assay; outline: as §2
MDA-MB-231 = assay: Effect on BET mRNA levels in human MDA-MB-231 cells at 0.025 to 2.5 uM incubated for 24 hrs by qRT-PCR analysis; assay type: functional, cell-based; settings: dose 0.025-2.5 µM; outline: as §5

T1 sequence (P25440 whole entry, the tested form may be a part): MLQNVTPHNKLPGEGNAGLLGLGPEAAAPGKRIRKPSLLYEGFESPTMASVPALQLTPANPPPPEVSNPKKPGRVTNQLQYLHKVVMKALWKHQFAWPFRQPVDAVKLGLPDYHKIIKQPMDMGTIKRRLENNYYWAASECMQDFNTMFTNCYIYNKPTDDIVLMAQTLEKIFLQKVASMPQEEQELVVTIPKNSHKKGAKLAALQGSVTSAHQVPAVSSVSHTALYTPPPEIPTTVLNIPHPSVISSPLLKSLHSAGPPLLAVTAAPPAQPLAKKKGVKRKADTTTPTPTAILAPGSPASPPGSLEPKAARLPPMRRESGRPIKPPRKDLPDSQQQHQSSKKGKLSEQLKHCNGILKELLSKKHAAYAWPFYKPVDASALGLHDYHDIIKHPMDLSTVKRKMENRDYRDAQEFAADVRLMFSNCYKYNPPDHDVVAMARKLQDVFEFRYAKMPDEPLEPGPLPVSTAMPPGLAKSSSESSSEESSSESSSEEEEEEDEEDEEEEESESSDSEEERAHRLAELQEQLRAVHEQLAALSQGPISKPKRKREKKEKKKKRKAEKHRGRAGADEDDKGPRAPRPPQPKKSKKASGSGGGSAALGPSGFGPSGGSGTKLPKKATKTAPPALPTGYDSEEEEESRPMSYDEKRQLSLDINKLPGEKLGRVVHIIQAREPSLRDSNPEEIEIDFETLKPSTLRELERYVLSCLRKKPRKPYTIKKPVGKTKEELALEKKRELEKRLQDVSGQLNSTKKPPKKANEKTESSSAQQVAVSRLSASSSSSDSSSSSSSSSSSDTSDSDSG

Structure (SMILES): CC(=O)OC[C@]12CC[C@H]3[C@@H](C[C@H]4O[C@]45CC=CC(=O)[C@]35C)[C@]1(O)CC[C@@]2(O)[C@@](C)(O)[C@H]1CC(C)=C(C)C(=O)O1
- IC50 [1]: 244 nM
- Activity [2]: Dose-Dependent Effect
- DC50 [2]: 7290 nM
- Activity [3]: Active
- ΔTm [4]: 12.5 °C
- Activity (VCaP [5]): Dose-Dependent Effect
- Kd [6]: 149 nM
- ΔTm [7]: 7.58 °C
- IC50 [8]: 17.9 nM
- Activity [9]: Dose-Dependent Effect
- DC50 [9]: 23.9 nM
- DC50 [10]: > 10000 nM
- Activity [11]: Active
- Activity (VCaP [12]): Dose-Dependent Effect
- ΔTm [13]: 7.33 °C
- Activity [14]: inactive
- Activity (VCaP [15]): Dose-Dependent Effect
- Kd [16]: 14.1 nM
- DC50 [17]: > 10000 nM
- Activity [18]: Dose-Dependent Effect
- DC50 [18]: 41.6 nM
- Activity [19]: Dose-Dependent Effect
- Activity [20]: Dose-Dependent Effect
- DC50 [20]: 56.7 nM
- EC50 [21]: 30.3 nM
- Activity (VCaP [22]): inactive
- ΔTm [23]: 9.57 °C
- Activity (MDA-MB-231): inactive

From ChEMBL document CHEMBL5316292 (J Med Chem, 2023)
